Measured values: publication PMC12824664 (Blood, 2025)

Assays:
[1] = system: relapsed/refractory chronic lymphocytic leukemia; assay: Phase 1/2 BRUIN trial, pirtobrutinib monotherapy, response per iwCLL 2018; format: in vivo, human
Procedure, shortened: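 Relapsed/refractory CLL patients pretreated with covalent BTK inhibitors received test compound monotherapy in a multicenter phase 1/2 trial. Response followed iwCLL 2018 criteria, with data cutoff 5 May 2023. ORR was the proportion with best response of partial response with lymphocytosis or better, with 2-sided 95% CI from the exact binomial. PBMCs at baseline and progression underwent targeted NGS; a more sensitive assay had 0.5% VAF LoD.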

wild type BTK = wild type BTK (Homo sapiens, UniProt Q06187); assay: biochemical; format: binding; conditions: read-out: residence time t1/2
Chain of wild type BTK (Q06187 whole entry): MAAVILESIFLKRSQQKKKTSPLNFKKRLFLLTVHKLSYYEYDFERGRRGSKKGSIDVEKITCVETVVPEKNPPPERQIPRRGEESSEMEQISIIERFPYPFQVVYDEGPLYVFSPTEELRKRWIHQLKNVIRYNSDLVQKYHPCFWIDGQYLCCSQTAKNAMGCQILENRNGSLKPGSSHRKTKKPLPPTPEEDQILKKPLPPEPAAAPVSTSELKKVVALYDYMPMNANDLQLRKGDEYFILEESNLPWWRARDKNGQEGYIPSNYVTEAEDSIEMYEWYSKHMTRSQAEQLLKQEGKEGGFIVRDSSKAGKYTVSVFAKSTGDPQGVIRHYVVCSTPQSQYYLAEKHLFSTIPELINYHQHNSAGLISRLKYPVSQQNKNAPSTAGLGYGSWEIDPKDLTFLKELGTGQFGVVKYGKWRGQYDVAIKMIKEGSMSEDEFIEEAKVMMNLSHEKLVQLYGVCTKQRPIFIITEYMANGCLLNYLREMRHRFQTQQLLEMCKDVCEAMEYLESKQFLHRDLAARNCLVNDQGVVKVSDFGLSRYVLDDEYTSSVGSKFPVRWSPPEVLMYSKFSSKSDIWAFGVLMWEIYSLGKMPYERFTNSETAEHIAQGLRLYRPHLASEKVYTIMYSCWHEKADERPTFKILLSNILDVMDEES

[2] = system: BTK mutants with kinase activity (Y545N, V416L, T474I, C481S+T474I) in Ramos BTK KO cells; format: cell-based; conditions: variants with kinase activity vs wild type

SMILES: COc1ccc(F)cc1C(=O)NCc1ccc(-c2nn([C@@H](C)C(F)(F)F)c(N)c2C(N)=O)cc1 [Pirtobrutinib]
- BOR ([1]; 3 patients with detectable BTK L528W at baseline): partial response, stable disease, and PD
- BOR ([1]; 6 patients with detectable BTK T474x at baseline): PR (4), SD (1), and PD (1
- Median PFS (95%CI) ([1]; Patients with PD and longitudinal samples n=88): 10.3 months
- patients who experienced PD on pirtobrutinib ([1]; overall population, median follow-up of 29 months, 139 patients): 57%
- median PFS ([1]; patients with baseline BTK T474x (standard and high sensitivity), 95% CI, 7.4-22.3): 9.2 months
- residence time (wild type BTK): 336 min
- sensitivity to inhibition in cellular BTK phosphorylation assays [2]: less sensitive
